Calls of active or inactive are those of the source. The calls are words filed in the database; no cut-off is given here.

Sequence of Carbonic anhydrase 12 (O43570 whole entry): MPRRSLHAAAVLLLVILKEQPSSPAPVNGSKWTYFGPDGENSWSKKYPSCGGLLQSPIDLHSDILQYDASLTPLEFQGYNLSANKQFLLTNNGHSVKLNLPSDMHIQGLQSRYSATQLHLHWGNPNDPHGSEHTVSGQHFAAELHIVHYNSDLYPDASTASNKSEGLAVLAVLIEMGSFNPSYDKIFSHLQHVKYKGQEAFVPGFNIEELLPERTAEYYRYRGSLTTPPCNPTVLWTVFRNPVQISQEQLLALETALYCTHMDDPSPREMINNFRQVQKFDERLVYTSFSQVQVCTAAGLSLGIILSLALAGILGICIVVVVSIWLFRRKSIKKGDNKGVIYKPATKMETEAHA

The first experiment addresses Carbonic anhydrase 9 (Homo sapiens, UniProt Q16790). Description: Inhibition of human CA9 after 15 mins by stopped-flow CO2 hydration assay.
In the case of `O=c1oc2ccccc2c2c1c(Cc1ccccc1)nn2Cc1ccccc1`, the affinity, expressed as Ki, was 0.0315 µM.
As for `COc1c(C(C)=O)c(=O)oc2ccccc12`, the affinity, expressed as Ki, was 0.0284 µM.
For the compound `CCOc1c(C(C)=O)c(=O)oc2ccc(Br)cc12`, the inhibition constant Ki came out at 0.0464 µM. Compared with the last compound, the Ki is about 1.6-fold higher.
The compound `Cc1c2c(=O)oc3ccc([N+](=O)[O-])cc3c2nn1-c1ccccc1` showed a Ki of 0.0358 µM. This Ki and that of the compound before are within 1.5-fold of each other.
Still for that read-out and setting: as for `Cc1nn(-c2ccccc2)c2c1c(=O)oc1ccc(NC(=O)Nc3ccccc3)cc12`, the figure is 0.0779 µM; as for `Cc1cc2c(c(C)nn2-c2ccccc2)c(=O)o1`, 0.0266 µM.
The same measure, in the same setting: as for `COc1ccc(-n2nc(C)c3c(=O)oc4ccccc4c32)cc1`, the figure is 0.0402 µM; as for `Cc1nn(-c2ccccc2)c2c1c(=O)oc1ccc(Br)cc12`, 0.0085 µM; as for `Cc1nn(-c2ccccc2C(=O)O)c2c1c(=O)oc1ccccc12`, 0.0768 µM.
Same read-out and setting: next, `O=c1oc2ccccc2c2nn(Cc3ccccc3)c(Cc3ccccc3)c12`: 0.29 µM; `Cc1nn(-c2ccccc2)c2c1c(=O)oc1ccccc12`: 0.0096 µM.
The compound `CC(=O)c1cc2ccc(Cl)cc2oc1=O` gave a Ki of 0.809 µM.
Same read-out and setting: as for `Cc1cc2nn(-c3ccccc3)c(C)c2c(=O)o1`, the figure is 0.0414 µM; as for `Cn1nc(Cc2ccccc2)c2c(=O)oc3ccccc3c21`, 0.0197 µM.
Compound `CC(=O)c1cc2cc([N+](=O)[O-])c(Cl)cc2oc1=O` yielded an inhibition constant (Ki) of 0.561 µM.
`CC(=O)c1c(O)c2cc([N+](=O)[O-])ccc2oc1=O` gave a Ki of 0.0442 µM.
`CC(=O)c1cc2ccccc2oc1=O` [3-ACETYLCOUMARIN]: the Ki amounted to 0.152 µM.
Still for that read-out and setting: next, `Cc1nn(-c2ccc(Cl)cc2)c2c1c(=O)oc1ccccc12`: 0.403 µM.

The target of another experiment is Carbonic anhydrase 2 (Homo sapiens, UniProt P00918). Description: Inhibition of human CA2 after 15 mins by stopped-flow CO2 hydration assay.
Turning to `O=c1oc2ccccc2c2c1c(Cc1ccccc1)nn2Cc1ccccc1`, the inhibition constant (Ki) was over 10 µM.
Regarding `COc1c(C(C)=O)c(=O)oc2ccccc12`, the inhibition constant Ki was over 10 µM.
The compound `CCOc1c(C(C)=O)c(=O)oc2ccc(Br)cc12` showed an inhibitory constant (Ki) of over 10 µM.
`Cc1c2c(=O)oc3ccc([N+](=O)[O-])cc3c2nn1-c1ccccc1` had a Ki of over 10 µM.
Turning to `Cc1nn(-c2ccccc2)c2c1c(=O)oc1ccc(NC(=O)Nc3ccccc3)cc12`, the inhibition constant (Ki) was over 10 µM.
In turn, `Cc1cc2c(c(C)nn2-c2ccccc2)c(=O)o1` showed an inhibition constant (Ki) of over 10 µM.
`COc1ccc(-n2nc(C)c3c(=O)oc4ccccc4c32)cc1` registered a Ki of over 10 µM.
Same read-out and setting: next, `Cc1nn(-c2ccccc2)c2c1c(=O)oc1ccc(Br)cc12`: over 10 µM; `Cc1nn(-c2ccccc2C(=O)O)c2c1c(=O)oc1ccccc12`: over 10 µM; `O=c1oc2ccccc2c2nn(Cc3ccccc3)c(Cc3ccccc3)c12`: over 10 µM.
`Cc1nn(-c2ccccc2)c2c1c(=O)oc1ccccc12` registered a Ki of over 10 µM.
On to `CC(=O)c1cc2ccc(Cl)cc2oc1=O`, for which the Ki is over 10 µM.
The same measure, in the same setting: next, `Cc1cc2nn(-c3ccccc3)c(C)c2c(=O)o1`: over 10 µM; `Cn1nc(Cc2ccccc2)c2c(=O)oc3ccccc3c21`: over 10 µM.
On the same count and under the same terms, next, `CC(=O)c1cc2cc([N+](=O)[O-])c(Cl)cc2oc1=O`: over 10 µM.
In turn, `CC(=O)c1c(O)c2cc([N+](=O)[O-])ccc2oc1=O` yielded a Ki of over 10 µM.
For the compound `CC(=O)c1cc2ccccc2oc1=O` [3-ACETYLCOUMARIN], the Ki was over 10 µM.
In turn, `Cc1nn(-c2ccc(Cl)cc2)c2c1c(=O)oc1ccccc12` displayed a Ki of over 10 µM.

For the next experiment, the target named is Carbonic anhydrase 1 (Homo sapiens, UniProt P00915). Description: Inhibition of human CA1 after 15 mins by stopped-flow CO2 hydration assay.
Sequence of Carbonic anhydrase 1 (P00915 whole entry): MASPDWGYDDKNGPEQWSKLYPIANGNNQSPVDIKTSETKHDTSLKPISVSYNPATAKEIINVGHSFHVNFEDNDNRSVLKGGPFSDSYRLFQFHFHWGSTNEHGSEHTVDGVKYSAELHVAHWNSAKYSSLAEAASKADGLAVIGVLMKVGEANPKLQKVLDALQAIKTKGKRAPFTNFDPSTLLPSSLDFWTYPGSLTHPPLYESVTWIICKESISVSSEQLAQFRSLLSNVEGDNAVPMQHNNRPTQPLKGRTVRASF
In turn, `O=c1oc2ccccc2c2c1c(Cc1ccccc1)nn2Cc1ccccc1` came in with an inhibition constant Ki of over 10 µM.
Compound `COc1c(C(C)=O)c(=O)oc2ccccc12` displayed an inhibition constant (Ki) of over 10 µM.
Same read-out and setting: next, `CCOc1c(C(C)=O)c(=O)oc2ccc(Br)cc12`: over 10 µM; `Cc1c2c(=O)oc3ccc([N+](=O)[O-])cc3c2nn1-c1ccccc1`: over 10 µM.
The same measure, in the same setting: next, `Cc1nn(-c2ccccc2)c2c1c(=O)oc1ccc(NC(=O)Nc3ccccc3)cc12`: over 10 µM.
The same measure, in the same setting: as for `Cc1cc2c(c(C)nn2-c2ccccc2)c(=O)o1`, the figure is over 10 µM; as for `COc1ccc(-n2nc(C)c3c(=O)oc4ccccc4c32)cc1`, over 10 µM.
For `Cc1nn(-c2ccccc2)c2c1c(=O)oc1ccc(Br)cc12`, the Ki is over 10 µM.
`Cc1nn(-c2ccccc2C(=O)O)c2c1c(=O)oc1ccccc12` came in with a Ki of over 10 µM.
`O=c1oc2ccccc2c2nn(Cc3ccccc3)c(Cc3ccccc3)c12` returned a Ki of over 10 µM.
As to `Cc1nn(-c2ccccc2)c2c1c(=O)oc1ccccc12`, the inhibition constant Ki was over 10 µM.
The same measure, in the same setting: as for `CC(=O)c1cc2ccc(Cl)cc2oc1=O`, the figure is over 10 µM.
On the same count and under the same terms, as for `Cc1cc2nn(-c3ccccc3)c(C)c2c(=O)o1`, the figure is over 10 µM.
For the compound `Cn1nc(Cc2ccccc2)c2c(=O)oc3ccccc3c21`, the Ki is over 10 µM.
On the same count and under the same terms, next, `CC(=O)c1cc2cc([N+](=O)[O-])c(Cl)cc2oc1=O`: over 10 µM; `CC(=O)c1c(O)c2cc([N+](=O)[O-])ccc2oc1=O`: over 10 µM; `CC(=O)c1cc2ccccc2oc1=O` [3-ACETYLCOUMARIN]: over 10 µM.
Same read-out and setting: next, `Cc1nn(-c2ccc(Cl)cc2)c2c1c(=O)oc1ccccc12`: over 10 µM.

The test system of another experiment is HT-29. Description: Antiproliferative activity against human HT-29 cells at 30 to 300 uM after 72 hrs under hypoxic conditions by MTT assay. It counts as functional, cell-based. Summed up:
(§1)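 Hypoxic workstation at 0.1% O2, 5% CO2 and residual N2. HT-29 cells (DMEM high glucose, 20% FBS; 1·10^4/well) were treated 24 h post-plating with 0–300 μM compound for 16, 48 or 72 h. Viability was measured by MTT reduction (1 mg/ml, 30 min, 37 °C; DMSO-dissolved formazan, A550) and expressed as % of untreated control. Quadruplicates, ≥3 batches, mean ± SEM.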
For the compound `Cc1cc2nn(-c3ccccc3)c(C)c2c(=O)o1`, the result was Active.

A further experiment relates to HT-29. Description: Antiproliferative activity against human HT-29 cells at 30 to 300 uM after 48 hrs under hypoxic conditions by MTT assay. It counts as functional, cell-based. Put shortly: as §1
Turning to `Cc1nn(-c2ccccc2)c2c1c(=O)oc1ccccc12`, the outcome was Active.
Still for that read-out and setting: next, `Cc1cc2nn(-c3ccccc3)c(C)c2c(=O)o1`: “Active”.

The next experiment relates to HT-29. In words: Antiproliferative activity against human HT-29 cells after 16 hrs under normoxic conditions by MTT assay. It counts as functional, cell-based. Summed up:
(§2)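 HT-29 colon cancer cells in DMEM high glucose with 20% FBS were seeded at 1·10^4/well. After 24 h they were exposed to 0–300 μM compound for 16, 48 or 72 h in air (20% O2, 5% CO2, 37 °C). MTT (1 mg/ml) was added for 30 min, formazan dissolved in DMSO and read at 550 nm. Viability is relative to untreated control (100%). Quadruplicates on ≥3 cell batches, mean ± SEM.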
On to `Cc1nn(-c2ccccc2)c2c1c(=O)oc1ccccc12`, for which the Activity entry is “Dose-dependent effect”.
On the same count and under the same terms, as for `Cc1cc2nn(-c3ccccc3)c(C)c2c(=O)o1`, the entry is “Dose-dependent effect”.

A further experiment addresses Carbonic anhydrase 12 (Homo sapiens, UniProt O43570). In words: Inhibition of human CA12 after 15 mins by stopped-flow CO2 hydration assay.
Compound `O=c1oc2ccccc2c2c1c(Cc1ccccc1)nn2Cc1ccccc1` showed an inhibition constant (Ki) of 0.819 µM.
For the compound `COc1c(C(C)=O)c(=O)oc2ccccc12`, the Ki came to 0.674 µM.
In the case of `CCOc1c(C(C)=O)c(=O)oc2ccc(Br)cc12`, the inhibition constant Ki stood at 0.737 µM. The Ki values of the last two compounds are within 1.5-fold of each other.
Same read-out and setting: as for `Cc1c2c(=O)oc3ccc([N+](=O)[O-])cc3c2nn1-c1ccccc1`, the figure is 0.36 µM; as for `Cc1nn(-c2ccccc2)c2c1c(=O)oc1ccc(NC(=O)Nc3ccccc3)cc12`, 0.583 µM; as for `Cc1cc2c(c(C)nn2-c2ccccc2)c(=O)o1`, 0.518 µM.
Same read-out and setting: as for `COc1ccc(-n2nc(C)c3c(=O)oc4ccccc4c32)cc1`, the figure is over 10 µM.
Still for that read-out and setting: next, `Cc1nn(-c2ccccc2)c2c1c(=O)oc1ccc(Br)cc12`: 0.0071 µM.
On to `Cc1nn(-c2ccccc2C(=O)O)c2c1c(=O)oc1ccccc12`, for which the affinity, expressed as Ki, was 0.0273 µM.
The compound `O=c1oc2ccccc2c2nn(Cc3ccccc3)c(Cc3ccccc3)c12` displayed an inhibition constant (Ki) of 0.672 µM.
The same measure, in the same setting: next, `Cc1nn(-c2ccccc2)c2c1c(=O)oc1ccccc12`: 0.0058 µM; `CC(=O)c1cc2ccc(Cl)cc2oc1=O`: 4.53 µM.
The same measure, in the same setting: as for `Cc1cc2nn(-c3ccccc3)c(C)c2c(=O)o1`, the figure is over 10 µM; as for `Cn1nc(Cc2ccccc2)c2c(=O)oc3ccccc3c21`, 0.343 µM; as for `CC(=O)c1cc2cc([N+](=O)[O-])c(Cl)cc2oc1=O`, 6.4 µM.
`CC(=O)c1c(O)c2cc([N+](=O)[O-])ccc2oc1=O`: the inhibition constant (Ki) was 0.357 µM.
On the same count and under the same terms, next, `CC(=O)c1cc2ccccc2oc1=O` [3-ACETYLCOUMARIN]: 0.0078 µM; `Cc1nn(-c2ccc(Cl)cc2)c2c1c(=O)oc1ccccc12`: over 10 µM.

For the next experiment, the system named is HT-29. Description: Antiproliferative activity against human HT-29 cells at 30 to 300 uM after 48 hrs under normoxic conditions by MTT assay. It counts as functional, cell-based. Summed up: as §2
For `Cc1nn(-c2ccccc2)c2c1c(=O)oc1ccccc12`, the result was Active.
Turning to `Cc1cc2nn(-c3ccccc3)c(C)c2c(=O)o1`, the result was Active.

The values above are taken from ChEMBL document CHEMBL4145519, “Structural investigations on coumarins leading to chromeno[4,3-c]pyrazol-4-ones and pyrano[4,3-c]pyrazol-4-ones: New scaffolds for the design of the tumor-associated carbonic anhydrase isoforms IX and XII” (Eur J Med Chem, 2018).
